Measured values taken from ChEMBL document CHEMBL1629563, “Pharmacokinetic and safety evaluation of BILR 355, a second-generation nonnucleoside reverse transcriptase inhibitor, in healthy volunteers” (Antimicrob Agents Chemother, 2008).

Assays:
Homo sapiens [1] = assay: Toxicity in healthy human assessed as occurrence of increase in alanine aminotransferase level at 75 mg, po administered as single dose relative to control; format: organism-based; conditions: in vivo
Homo sapiens [2] = assay: Toxicity in healthy human assessed as occurrence of increase in alanine aminotransferase level at 100 mg, po administered as single dose relative to control; format: organism-based; conditions: in vivo
Homo sapiens [3] = assay: Toxicity in healthy human assessed as occurrence of constipation at 50 mg, po administered as single dose relative to control; format: organism-based; conditions: in vivo
Homo sapiens [4] = assay: Toxicity in healthy human assessed as occurrence of frequent bowel movements at 75 mg, po administered as single dose relative to control; format: organism-based; conditions: in vivo
[5] = Half life in healthy human at 50 mg, po administered as single dose coadministered with 100 mg of ritonavir; format: ADME, organism-based; conditions: in vivo
[6] = Apparent oral clearance in healthy human at 25 mg, po administered as single dose coadministered with 100 mg of ritonavir; format: ADME, organism-based; conditions: in vivo
Outline: (§1)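 Healthy male volunteers, fasted. Ritonavir 100 mg given 10 h before and again together with single oral BILR 355 in PEG solution. EDTA plasma sampled predose to 144 h. LC-MS/MS assay after protein precipitation. Noncompartmental analysis, AUC by linear up/log down trapezoidal rule; Vss = CL/F·(MRTp.o. − 1/Ka).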

[7] = Mean residence time in healthy human at 12.5 mg, po administered as single dose coadministered with 100 mg of ritonavir; format: ADME, organism-based; conditions: in vivo
[8] = Mean residence time in healthy human at 87.5 mg, po administered as single dose coadministered with 100 mg of ritonavir; format: ADME, organism-based; conditions: in vivo
[9] = Apparent volume of distribution at steady state in healthy human at 87.5 mg, po administered as single dose coadministered with 100 mg of ritonavir; format: ADME, organism-based; conditions: in vivo, read-out: Vss/F
Outline: (§2)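 Healthy male volunteers, fasted overnight, got one oral dose of BILR 355 in PEG solution with 200 ml water. Ritonavir 100 mg was given 10 h before and again with the dose. Plasma was sampled (EDTA) from predose to 144 h and assayed by validated LC-MS/MS. Cmax and Vz/F came from noncompartmental analysis. Vss/F = CL/F·(MRTp.o. − 1/Ka), with Ka from compartmental modelling.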

[10] = Apparent volume of distribution at steady state in high fat fed healthy human at 50 mg, po administered as single dose coadministered with 100 mg of ritonavir; format: ADME, organism-based; conditions: in vivo, read-out: Vss/F
Outline: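 Fed cohort: healthy males ate an FDA-recipe high-fat breakfast (about 150/250/500-600 cal from protein/carbohydrate/fat) 30 min before a 50 mg oral dose of BILR 355 in PEG solution. Ritonavir 100 mg was given 10 h before and with the dose. Plasma was sampled over 144 h and assayed by LC-MS/MS. Noncompartmental analysis gave Cmax and Vz/F. Vss/F = CL/F·(MRTp.o. − 1/Ka).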

[11] = Renal clearance in high fat fed healthy human at 50 mg, po administered as single dose coadministered with 100 mg of ritonavir by high-pressure liquid chromatography-tandem mass spectrometry/mass spectrometry method; format: ADME, organism-based, Kidney; conditions: in vivo, read-out: CL_renal (converted)
[12] = Drug excretion in healthy human urine assessed as unchanged drug at 5 mg, po administered as single dose coadministered with 100 mg of ritonavir by high-pressure liquid chromatography-tandem mass spectrometry/mass spectrometry method; format: ADME, organism-based; conditions: read-out: Drug uptake
Outline: (§3)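 Ritonavir 100 mg was given 10 h before and with one oral dose of BILR 355 in PEG solution. Urine was collected by weight as predose blank, then 0-6, 6-24 and 24-72 h, stored at −20°C and assayed by LC-MS/MS. fe = unchanged drug excreted (Ae) as a percentage of dose. Line 50: high-fat breakfast 30 min before dosing.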

[13] = Drug excretion in healthy human urine assessed as unchanged drug at 62.5 mg, po administered as single dose coadministered with 100 mg of ritonavir by high-pressure liquid chromatography-tandem mass spectrometry/mass spectrometry method; format: ADME, organism-based; conditions: read-out: Drug uptake; outline: as §3
Homo sapiens [14] = assay: Ratio of AUC (0 to infinity) in human at 12.5 mg, po in presence of 100 mg of ritonavir to AUC (0 to infinity) in human at 12.5 mg, po; format: ADME, organism-based; conditions: in vivo
Homo sapiens [15] = assay: Ratio of AUC (0 to infinity) in human at 75 mg, po in presence of 100 mg of ritonavir to AUC (0 to infinity) in human at 75 mg, po; format: ADME, organism-based; conditions: in vivo
Homo sapiens [16] = assay: Toxicity in healthy human assessed as occurrence of frequent bowel movements at 100 mg, po administered as single dose relative to control; format: organism-based; conditions: in vivo
Homo sapiens [17] = assay: Toxicity in healthy human assessed as occurrence of aphthous stomatitis at 100 mg, po administered as single dose; format: organism-based; conditions: in vivo
Homo sapiens [18] = assay: Toxicity in healthy human assessed as occurrence of diarrhea at 12.5 mg, po administered as single dose coadministered with 100 mg of ritonavir; format: organism-based; conditions: in vivo
Homo sapiens [19] = assay: Toxicity in healthy human assessed as occurrence of diarrhea at 25 mg, po administered as single dose coadministered with 100 mg of ritonavir; format: organism-based; conditions: in vivo
Homo sapiens [20] = assay: Toxicity in healthy human assessed as occurrence of fatigue at 25 mg, po administered as single dose coadministered with 100 mg of ritonavir; format: organism-based; conditions: in vivo
Homo sapiens [21] = assay: Toxicity in healthy human assessed as occurrence of fatigue at 37.5 mg, po administered as single dose coadministered with 100 mg of ritonavir; format: organism-based; conditions: in vivo
Homo sapiens [22] = assay: Toxicity in healthy human assessed as occurrence of fatigue at 75 mg, po administered as single dose coadministered with 100 mg of ritonavir; format: organism-based; conditions: in vivo
[23] = Apparent volume of distribution in terminal phase in healthy human at 5 mg, po administered as single dose; format: ADME, organism-based; conditions: in vivo, read-out: Vz/F
Outline: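 Single fasting oral dose of BILR 355 in PEG solution with 200 ml tap water, given to healthy males. Standard breakfast came 60-90 min after the dose. EDTA plasma was sampled predose to 144 h, stored below −18°C and assayed by LC-MS/MS after protein precipitation. Noncompartmental analysis gave Vz/F. Vss/F = CL/F·(MRTp.o. − 1/Ka), with Ka from compartmental modelling.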

[24] = AUC (0 to last) in healthy human at 37.5 mg, po administered as single dose coadministered with 100 mg of ritonavir; format: ADME, organism-based; design: dose 37.5 mg, route oral, time 0 - last; conditions: plasma; outline: as §1
[25] = Cmax in healthy human at 5 mg, po administered as single dose coadministered with 100 mg of ritonavir by high-pressure liquid chromatography-tandem mass spectrometry/mass spectrometry method; format: ADME, organism-based; design: dose 5 mg, route oral; conditions: in vivo; outline: as §2
[26] = Cmax in healthy human at 12.5 mg, po administered as single dose coadministered with 100 mg of ritonavir by high-pressure liquid chromatography-tandem mass spectrometry/mass spectrometry method; format: ADME, organism-based; design: dose 12.5 mg, route oral; conditions: in vivo; outline: as §2
[27] = Tmax in healthy human at 25 mg, po administered as single dose coadministered with 100 mg of ritonavir; format: ADME, organism-based; conditions: in vivo
Homo sapiens [28] = assay: Toxicity in healthy human assessed as occurrence of fatigue at 12.5 mg, po administered as single dose relative to control; format: organism-based; conditions: in vivo
Homo sapiens [29] = assay: Toxicity in healthy human assessed as occurrence of fatigue at 75 mg, po administered as single dose relative to control; format: organism-based; conditions: in vivo
Homo sapiens [30] = assay: Toxicity in healthy human assessed as occurrence of nausea at 25 mg, po administered as single dose relative to control; format: organism-based; conditions: in vivo

CCN1c2ncc(CCOc3cc[n+]([O-])c4ccccc34)cc2C(=O)N(C)c2cccnc21 [BILR 355]
Activity (Homo sapiens [1]): 0% | Activity (Homo sapiens [2]): 0% | Activity (Homo sapiens [3]): 0% | Activity (Homo sapiens [4]): 16.7% | half-life [5]: 11.5 h | CL/F [6]: 98 mL/min | MRT [7]: 24.8 h | MRT [8]: 14.6 h | Vd/F [9]: 112 L | Vd/F [10]: 81.4 L | CL renal [11]: 4.98 mL/min | dose excreted [12]: 4.78% | dose excreted [13]: 5.05% | Ratio (Homo sapiens [14]): 31 | Ratio (Homo sapiens [15]): 15 | Activity (Homo sapiens [16]): 0% | Activity (Homo sapiens [17]): 0% | Activity (Homo sapiens [18]): 0% | Activity (Homo sapiens [19]): 0% | Activity (Homo sapiens [20]): 0% | Activity (Homo sapiens [21]): 0% | Activity (Homo sapiens [22]): 0% | Vd/F [23]: 956 L | AUC(0-t) [24]: 5800 ng·h/mL | Cmax [25]: 25.3 ng/mL | Cmax [26]: 74.1 ng/mL | Tmax [27]: 1.75 h | Activity (Homo sapiens [28]): 20% | Activity (Homo sapiens [29]): 16.7% | Activity (Homo sapiens [30]): 0%
